Measured values reported in ChEMBL document CHEMBL3797181, “Structure-Based Optimization of a Small Molecule Antagonist of the Interaction Between WD Repeat-Containing Protein 5 (WDR5) and Mixed-Lineage Leukemia 1 (MLL1)” (J Med Chem, 2016).
Positions of bridges follow the written chain, without caps; N, C: chain ends. Non-standard residues stand in square brackets, D forms with d. Residues, ends and D or L forms follow the SMILES beside them. *: point of attachment. d(αMeK) = C[C@@](N)(CCCCN)C(=O)O; dPhg = N[C@@H](C(=O)O)c1ccccc1; Isobutyryl = CC(C)C(=O)*; Abu = CC[C@H](N)C(=O)O

Key:
[1] = Apparent solubility of compound in acetonitrile; type: physicochemical
[2] = Apparent solubility of compound in methanol; type: physicochemical
[3] = Apparent solubility of compound in DMSO; type: physicochemical
[4] = Apparent permeability from apical to basolateral side in human Caco2 cells; type: ADME, cell-based; settings: Caco-2
[5] = Apparent permeability from basolateral to apical side in human Caco2 cells; type: ADME, cell-based; settings: Caco-2
[6] = Metabolic stability in mouse liver microsomes assessed as parent compound remaining after 0.5 hrs; type: ADME; settings: read-out: Stability
[7] = Metabolic stability in mouse plasma assessed as parent compound remaining after 0.5 hrs; type: ADME, cell-free; settings: read-out: Stability
[8] = Cmax in NOD/SCID mouse plasma at 3 mg/kg, iv up to 24 hrs; type: ADME, organism-based; set-up: dose 3 mg/kg, route intravenous
Outline: (§1)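 Female NOD-SCID mice, n = 3 per route, received 3 mg/kg IV or 30 mg/kg IP, with an undosed control group (n = 3). Blood was drawn at 5, 15, 30 min and 1, 2, 4, 6 and 24 h. Plasma was separated by centrifugation and stored at −80 °C until analysis. Cmax, Tmax, t1/2, AUC, Cl and VD were derived.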

[9] = Tmax in NOD/SCID mouse plasma at 3 mg/kg, iv; type: ADME, organism-based; outline: as §1
[10] = Half life in NOD/SCID mouse plasma at 3 mg/kg, iv; type: ADME, organism-based; outline: as §1
[11] = AUC in NOD/SCID mouse plasma at 3 mg/kg, iv up to 24 hrs; type: ADME, organism-based; set-up: time < 24 hr, dose 3 mg/kg, route intravenous; outline: as §1
[12] = Clearance in NOD/SCID mouse plasma at 3 mg/kg, iv up to 24 hrs; type: ADME, organism-based; outline: as §1
[13] = Volume of distribution in NOD/SCID mouse plasma at 3 mg/kg, iv up to 24 hrs; type: ADME, organism-based; outline: as §1
[14] = Cmax in NOD/SCID mouse plasma at 30 mg/kg, ip up to 24 hrs; type: ADME, organism-based; set-up: dose 30 mg/kg, route intraperitoneal; outline: as §1
[15] = Tmax in NOD/SCID mouse plasma at 30 mg/kg, ip; type: ADME, organism-based; outline: as §1
[16] = AUC in NOD/SCID mouse plasma at 30 mg/kg, ip up to 24 hrs; type: ADME, organism-based; set-up: dose 30 mg/kg, time < 24 hr, route intraperitoneal; outline: as §1
[17] = Bioavailability in NOD/SCID mouse plasma at 30 mg/kg, ip up to 24 hrs; type: ADME, organism-based
[18] = test system: MV4-11; assay: Growth inhibition of human MV4-11 cells assessed as reduction in cell viability after 3 days; type: functional; settings: MV4-11, 72 h
[19] = Growth inhibition of human MOLM13 cells assessed as reduction in cell viability after 3 days; type: functional; settings: MOLM-13, 72 h
[20] = Growth inhibition of human KOPN8 cells assessed as reduction in cell viability after 3 days; type: functional; settings: KOPN-8, 72 h

SMILES	solubility [1]	solubility [2]	solubility [3]	also measured
Cc1cccc(C(=O)Nc2cc(-c3cccc(CN4CCOCC4)c3)ccc2N2CCN(C)CC2)c1	soluble	soluble	soluble	–
CN1CCN(c2ccc(-c3cccc(CN4CCOCC4)c3)cc2NC(=O)c2c[nH]c(=O)cc2C(F)(F)F)CC1	–	–	–	Papp A→B [4]: 0.1 ×10⁻⁶ cm/s; Papp B→A [5]: 16.8 ×10⁻⁶ cm/s; remaining at 0.5 h [6]: 85%; remaining at 0.5 h [7]: 100%; Cmax [8]: 1.26 µM; Tmax [9]: 5 min; half-life [10]: 287 min; AUC at 24 h [11]: 1010 ng·h/mL; clearance [12]: 53.9 mL/min/kg; Vd [13]: 15.6 L/kg; Cmax [14]: 6.85 µM; Tmax [15]: 15 min; AUC at 24 h [16]: 6810 ng·h/mL; bioavailability [17]: 67%
Cc1cccc(C(=O)Nc2cc(-c3ccc(CN4CCOCC4)cc3)ccc2N2CCN(C)CC2)c1	soluble	soluble	soluble	–
Cc1cccc(C(=O)Nc2cc(-c3ccc(N4CCCC4)cc3)ccc2N2CCN(C)CC2)c1	soluble	soluble	soluble	–
CC[C@@H]1NC(=O)[C@H](CCCNC(=N)N)NC(=O)[C@](C)(NC(=O)C(C)C)CCCCNC(=O)[C@@H](c2ccccc2)NC1=O (Isobutyryl-[d(αMeK)]R[Abu][dPhg]; lactam 1-C)	–	–	–	GI50 [18]: 12.4 µM; GI50 [19]: 24 µM; GI50 [20]: 29.7 µM

Second part, led by results:

solubility [1]	solubility [2]	solubility [3]	SMILES	also measured
soluble	soluble	soluble	Cc1cccc(C(=O)Nc2cc(-c3cccc(N4CCCC4)c3)ccc2N2CCN(C)CC2)c1	–
soluble	soluble	soluble	Cc1cccc(C(=O)Nc2cc(-c3ccc4c(c3)CCO4)ccc2N2CCN(C)CC2)c1	–
soluble	soluble	soluble	Cc1cccc(C(=O)Nc2cc(-c3ccccc3CN3CCOCC3)ccc2N2CCN(C)CC2)c1	–
soluble	soluble	soluble	Cc1cccc(C(=O)Nc2cc(-c3cccc4c3OCC4)ccc2N2CCN(C)CC2)c1	–
